Measured values published in ChEMBL document CHEMBL3632558, “Synthesis, antimycobacterial and antibacterial activity of l-[(1R,2S)-2-fluorocyclopropyl]naphthyridone derivatives containing an oxime-functionalized pyrrolidine moiety” (2015).
Converted amounts (≈) assume the structure as drawn.

How the values were obtained:
Format in all cases: functional
[1] = system: Escherichia coli; experiment: Antibacterial activity against ESBL-positive Escherichia coli 14-2 after 18 to 24 hrs
Method in brief: (§1)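 MIC by standard NCCLS reference procedure (M100-S11); lowest concentration of compound inhibiting visible bacterial growth after incubation at 35 °C for 18–24 h, read as complete inhibition of growth. Ciprofloxacin, levofloxacin and moxifloxacin run alongside as reference agents.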

[2] = system: Pseudomonas aeruginosa; experiment: Antibacterial activity against Pseudomonas aeruginosa ATCC 27853 after 18 to 24 hrs; method in brief: as §1
[3] = system: Escherichia coli; experiment: Antibacterial activity against ESBL-positive Escherichia coli 14-1 after 18 to 24 hrs; method in brief: as §1
[4] = system: Enterococcus faecium; experiment: Antibacterial activity against Enterococcus faecium 14-5 after 18 to 24 hrs; method in brief: as §1
[5] = system: Pseudomonas aeruginosa; experiment: Antibacterial activity against Pseudomonas aeruginosa 14-15 after 18 to 24 hrs; method in brief: as §1
[6] = system: Klebsiella pneumoniae; experiment: Antibacterial activity against Klebsiella pneumoniae 14-1 after 18 to 24 hrs; method in brief: as §1
[7] = system: Enterococcus faecalis; experiment: Antibacterial activity against Enterococcus faecalis 14-1 after 18 to 24 hrs; method in brief: as §1
[8] = system: Escherichia coli; experiment: Antibacterial activity against Escherichia coli 14-2 after 18 to 24 hrs; method in brief: as §1
[9] = system: Staphylococcus epidermidis; experiment: Antibacterial activity against methicillin-resistant Staphylococcus epidermidis 14-37 after 18 to 24 hrs
[10] = system: Staphylococcus aureus; experiment: Antibacterial activity against methicillin-sensitive Staphylococcus aureus 14-2 after 18 to 24 hrs; method in brief: as §1
[11] = system: Enterococcus faecium; experiment: Antibacterial activity against Enterococcus faecium 14-1 after 18 to 24 hrs; method in brief: as §1
[12] = system: Staphylococcus epidermidis; experiment: Antibacterial activity against methicillin-resistant Staphylococcus epidermidis 14-39 after 18 to 24 hrs
[13] = system: Staphylococcus epidermidis; experiment: Antibacterial activity against methicillin-sensitive Staphylococcus epidermidis 14-2 after 18 to 24 hrs; method in brief: as §1
[14] = system: Enterococcus faecalis; experiment: Antibacterial activity against Enterococcus faecalis 14-2 after 18 to 24 hrs; method in brief: as §1
[15] = system: Escherichia coli; experiment: Antibacterial activity against Escherichia coli 14-1 after 18 to 24 hrs; method in brief: as §1
[16] = system: Staphylococcus epidermidis; experiment: Antibacterial activity against methicillin-resistant Staphylococcus epidermidis 14-21 after 18 to 24 hrs
[17] = system: Enterococcus faecium; experiment: Antibacterial activity against Enterococcus faecium 14-2 after 18 to 24 hrs; method in brief: as §1
[18] = system: Klebsiella pneumoniae; experiment: Antibacterial activity against Klebsiella pneumoniae 14-2 after 18 to 24 hrs; method in brief: as §1
[19] = system: Staphylococcus aureus; experiment: Antibacterial activity against methicillin-sensitive Staphylococcus aureus 14-3 after 18 to 24 hrs; method in brief: as §1
[20] = system: Klebsiella pneumoniae; experiment: Antibacterial activity against ESBL-positive Klebsiella pneumoniae 14-18 after 18 to 24 hrs; method in brief: as §1
[21] = system: Pseudomonas aeruginosa; experiment: Antibacterial activity against Pseudomonas aeruginosa 14-19 after 18 to 24 hrs; method in brief: as §1
[22] = system: Mycobacterium tuberculosis; experiment: Antimycobacterial activity against Mycobacterium tuberculosis H37Rv ATCC 27294 by alamar blue assay
Method in brief: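 Microplate Alamar Blue Assay; MIC is the lowest concentration giving ≥90% reduction in fluorescence relative to the mean of replicate bacterium-only controls. MDR strain 6133 is resistant to isoniazid and rifampicin.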

[23] = system: Pseudomonas aeruginosa; experiment: Antibacterial activity against Pseudomonas aeruginosa 14-14 after 18 to 24 hrs; method in brief: as §1
[24] = system: Streptococcus pneumoniae; experiment: Antibacterial activity against Streptococcus pneumoniae ATCC 19615 after 18 to 24 hrs; method in brief: as §1
[25] = system: Staphylococcus aureus; experiment: Antibacterial activity against methicillin-sensitive Staphylococcus aureus 14-4 after 18 to 24 hrs; method in brief: as §1
[26] = system: Klebsiella pneumoniae; experiment: Antibacterial activity against Klebsiella pneumoniae 14-4 after 18 to 24 hrs; method in brief: as §1
[27] = system: Enterococcus faecium; experiment: Antibacterial activity against Enterococcus faecium 14-6 after 18 to 24 hrs; method in brief: as §1
[28] = system: Klebsiella pneumoniae; experiment: Antibacterial activity against ESBL-positive Klebsiella pneumoniae 14-17 after 18 to 24 hrs; method in brief: as §1
[29] = system: Staphylococcus epidermidis; experiment: Antibacterial activity against methicillin-resistant Staphylococcus epidermidis 14-22 after 18 to 24 hrs
[30] = system: Staphylococcus aureus; experiment: Antibacterial activity against methicillin-resistant Staphylococcus aureus 14-4 after 18 to 24 hrs
[31] = system: Pseudomonas aeruginosa; experiment: Antibacterial activity against Pseudomonas aeruginosa 14-9 after 18 to 24 hrs; method in brief: as §1
[32] = system: Escherichia coli; experiment: Antibacterial activity against Escherichia coli ATCC 25922 after 18 to 24 hrs; method in brief: as §1
[33] = system: Klebsiella pneumoniae; experiment: Antibacterial activity against Klebsiella pneumoniae 14-3 after 18 to 24 hrs; method in brief: as §1
[34] = system: Klebsiella pneumoniae; experiment: Antibacterial activity against ESBL-positive Klebsiella pneumoniae 14-19 after 18 to 24 hrs; method in brief: as §1
[35] = system: Staphylococcus aureus; experiment: Antibacterial activity against methicillin-sensitive Staphylococcus aureus 14-1 after 18 to 24 hrs; method in brief: as §1
[36] = system: Staphylococcus aureus; experiment: Antibacterial activity against Staphylococcus aureus CMCC 26003 after 18 to 24 hrs; method in brief: as §1
[37] = system: Staphylococcus aureus; experiment: Antibacterial activity against methicillin-resistant Staphylococcus aureus 14-5 after 18 to 24 hrs
[38] = system: Pseudomonas aeruginosa; experiment: Antibacterial activity against Pseudomonas aeruginosa 14-16 after 18 to 24 hrs; method in brief: as §1

Compound | MIC [1] | MIC [2] | MIC [3] | MIC [4] | MIC [5] | MIC [6] | MIC [7] | MIC [8] | MIC [9] | MIC [10] | MIC [11] | MIC [12] | MIC [13] | MIC [14] | MIC [15] | MIC [16] | MIC [17] | MIC [18] | MIC [19] | MIC [20] | further results
NCC1CN(c2nc3c(cc2F)c(=O)c(C(=O)O)cn3[C@@H]2C[C@@H]2F)C/C1=N\OCc1ccc(Br)cc1 (some centres undefined) | 64 µg/mL (≈ 114 µM) | 4 µg/mL (≈ 7.11 µM) | 4 µg/mL (≈ 7.11 µM) | 8 µg/mL (≈ 14.2 µM) | 8 µg/mL (≈ 14.2 µM) | 128 µg/mL (≈ 228 µM) | 32 µg/mL (≈ 56.9 µM) | 64 µg/mL (≈ 114 µM) | 16 µg/mL (≈ 28.5 µM) | < 0.008 µg/mL | 2 µg/mL (≈ 3.56 µM) | 8 µg/mL (≈ 14.2 µM) | 16 µg/mL (≈ 28.5 µM) | 0.125 µg/mL (≈ 0.222 µM) | 64 µg/mL (≈ 114 µM) | 4 µg/mL (≈ 7.11 µM) | 2 µg/mL (≈ 3.56 µM) | 128 µg/mL (≈ 228 µM) | 0.015 µg/mL (≈ 0.0267 µM) | 8 µg/mL (≈ 14.2 µM) | MIC [21]: 16 µg/mL (≈ 28.5 µM); MIC90 [22]: 0.375 µg/mL (≈ 0.667 µM); MIC [23]: 8 µg/mL (≈ 14.2 µM); MIC [24]: < 0.008 µg/mL; MIC [25]: < 0.008 µg/mL; MIC [26]: 128 µg/mL (≈ 228 µM); MIC [27]: 16 µg/mL (≈ 28.5 µM); MIC [28]: 8 µg/mL (≈ 14.2 µM); MIC [29]: 2 µg/mL (≈ 3.56 µM); MIC [30]: 16 µg/mL (≈ 28.5 µM); MIC [31]: 8 µg/mL (≈ 14.2 µM); MIC [32]: 0.125 µg/mL (≈ 0.222 µM); MIC [33]: 128 µg/mL (≈ 228 µM); MIC [34]: > 128 µg/mL; MIC [35]: 2 µg/mL (≈ 3.56 µM); MIC [36]: < 0.008 µg/mL; MIC [37]: 16 µg/mL (≈ 28.5 µM); MIC [38]: 8 µg/mL (≈ 14.2 µM)
NCC1CN(c2nc3c(cc2F)c(=O)c(C(=O)O)cn3[C@@H]2C[C@@H]2F)C/C1=N\OCc1ccc(OC(F)(F)F)cc1 (some centres undefined) | 128 µg/mL (≈ 226 µM) | 16 µg/mL (≈ 28.2 µM) | 8 µg/mL (≈ 14.1 µM) | 8 µg/mL (≈ 14.1 µM) | 32 µg/mL (≈ 56.4 µM) | 128 µg/mL (≈ 226 µM) | 32 µg/mL (≈ 56.4 µM) | 128 µg/mL (≈ 226 µM) | 8 µg/mL (≈ 14.1 µM) | 0.03 µg/mL (≈ 0.0529 µM) | 4 µg/mL (≈ 7.05 µM) | 8 µg/mL (≈ 14.1 µM) | 16 µg/mL (≈ 28.2 µM) | 0.5 µg/mL (≈ 0.881 µM) | 128 µg/mL (≈ 226 µM) | 8 µg/mL (≈ 14.1 µM) | 4 µg/mL (≈ 7.05 µM) | 128 µg/mL (≈ 226 µM) | 0.015 µg/mL (≈ 0.0264 µM) | 32 µg/mL (≈ 56.4 µM) | MIC [21]: 16 µg/mL (≈ 28.2 µM); MIC90 [22]: 0.987 µg/mL (≈ 1.74 µM); MIC [23]: 32 µg/mL (≈ 56.4 µM); MIC [24]: 0.015 µg/mL (≈ 0.0264 µM); MIC [25]: 0.06 µg/mL (≈ 0.106 µM); MIC [26]: 128 µg/mL (≈ 226 µM); MIC [27]: 4 µg/mL (≈ 7.05 µM); MIC [28]: 32 µg/mL (≈ 56.4 µM); MIC [29]: 8 µg/mL (≈ 14.1 µM); MIC [30]: 16 µg/mL (≈ 28.2 µM); MIC [31]: 16 µg/mL (≈ 28.2 µM); MIC [32]: 2 µg/mL (≈ 3.52 µM); MIC [33]: 128 µg/mL (≈ 226 µM); MIC [34]: 128 µg/mL (≈ 226 µM); MIC [35]: 4 µg/mL (≈ 7.05 µM); MIC [36]: < 0.008 µg/mL; MIC [37]: 4 µg/mL (≈ 7.05 µM); MIC [38]: 32 µg/mL (≈ 56.4 µM)
Cc1ccc(CO/N=C2\CN(c3nc4c(cc3F)c(=O)c(C(=O)O)cn4[C@@H]3C[C@@H]3F)CC2CN)cc1 (some centres undefined) | 64 µg/mL (≈ 129 µM) | 4 µg/mL (≈ 8.04 µM) | 2 µg/mL (≈ 4.02 µM) | 8 µg/mL (≈ 16.1 µM) | 8 µg/mL (≈ 16.1 µM) | 64 µg/mL (≈ 129 µM) | 32 µg/mL (≈ 64.3 µM) | 32 µg/mL (≈ 64.3 µM) | 8 µg/mL (≈ 16.1 µM) | < 0.008 µg/mL | 0.5 µg/mL (≈ 1.01 µM) | 16 µg/mL (≈ 32.2 µM) | 8 µg/mL (≈ 16.1 µM) | < 0.008 µg/mL | 16 µg/mL (≈ 32.2 µM) | 4 µg/mL (≈ 8.04 µM) | 0.5 µg/mL (≈ 1.01 µM) | 128 µg/mL (≈ 257 µM) | < 0.008 µg/mL | 8 µg/mL (≈ 16.1 µM) | MIC [21]: 8 µg/mL (≈ 16.1 µM); MIC90 [22]: < 0.25 µg/mL; MIC [23]: 8 µg/mL (≈ 16.1 µM); MIC [24]: < 0.008 µg/mL; MIC [25]: 0.015 µg/mL (≈ 0.0302 µM); MIC [26]: 128 µg/mL (≈ 257 µM); MIC [27]: 4 µg/mL (≈ 8.04 µM); MIC [28]: 8 µg/mL (≈ 16.1 µM); MIC [29]: 2 µg/mL (≈ 4.02 µM); MIC [30]: 8 µg/mL (≈ 16.1 µM); MIC [31]: 8 µg/mL (≈ 16.1 µM); MIC [32]: < 0.008 µg/mL; MIC [33]: 64 µg/mL (≈ 129 µM); MIC [34]: 128 µg/mL (≈ 257 µM); MIC [35]: 2 µg/mL (≈ 4.02 µM); MIC [36]: < 0.008 µg/mL; MIC [37]: 4 µg/mL (≈ 8.04 µM); MIC [38]: 8 µg/mL (≈ 16.1 µM)
